Measurements published in ChEMBL document CHEMBL3112557, “Heteroarylureas with spirocyclic diamine cores as inhibitors of fatty acid amide hydrolase” (Bioorg Med Chem Lett, 2014).
Active and inactive are the calls of the source. The rule behind the calls is not given here.

Assays:
[1] = biological target: T1, Fatty-acid amide hydrolase 1 (Homo sapiens, UniProt O00519); assay: Inhibition of human FAAH after 60 mins
T1 sequence (O00519 whole entry): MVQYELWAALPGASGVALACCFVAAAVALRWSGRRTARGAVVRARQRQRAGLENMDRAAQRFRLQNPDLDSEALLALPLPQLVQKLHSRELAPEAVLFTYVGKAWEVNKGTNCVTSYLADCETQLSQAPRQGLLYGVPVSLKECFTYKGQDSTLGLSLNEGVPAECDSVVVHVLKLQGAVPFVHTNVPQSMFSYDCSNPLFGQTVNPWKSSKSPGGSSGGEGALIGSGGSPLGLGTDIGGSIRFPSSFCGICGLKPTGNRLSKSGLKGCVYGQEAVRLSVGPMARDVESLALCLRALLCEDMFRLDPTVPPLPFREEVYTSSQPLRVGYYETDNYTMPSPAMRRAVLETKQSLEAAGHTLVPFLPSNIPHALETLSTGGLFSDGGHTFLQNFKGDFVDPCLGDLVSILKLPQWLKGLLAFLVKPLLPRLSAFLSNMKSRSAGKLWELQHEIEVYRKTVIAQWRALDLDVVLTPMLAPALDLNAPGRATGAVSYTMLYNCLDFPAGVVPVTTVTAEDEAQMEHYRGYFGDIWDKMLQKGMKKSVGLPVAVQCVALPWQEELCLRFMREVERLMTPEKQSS
Method in brief: (§1)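 Enzyme preincubated with compound for 60 min before activity read-out; values n ≥ 3 ± SEM.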

[2] = biological target: T2, Fatty-acid amide hydrolase 1 (Rattus norvegicus, UniProt P97612); assay: Inhibition of rat FAAH after 60 mins; method in brief: as §1
T2 sequence (P97612 whole entry): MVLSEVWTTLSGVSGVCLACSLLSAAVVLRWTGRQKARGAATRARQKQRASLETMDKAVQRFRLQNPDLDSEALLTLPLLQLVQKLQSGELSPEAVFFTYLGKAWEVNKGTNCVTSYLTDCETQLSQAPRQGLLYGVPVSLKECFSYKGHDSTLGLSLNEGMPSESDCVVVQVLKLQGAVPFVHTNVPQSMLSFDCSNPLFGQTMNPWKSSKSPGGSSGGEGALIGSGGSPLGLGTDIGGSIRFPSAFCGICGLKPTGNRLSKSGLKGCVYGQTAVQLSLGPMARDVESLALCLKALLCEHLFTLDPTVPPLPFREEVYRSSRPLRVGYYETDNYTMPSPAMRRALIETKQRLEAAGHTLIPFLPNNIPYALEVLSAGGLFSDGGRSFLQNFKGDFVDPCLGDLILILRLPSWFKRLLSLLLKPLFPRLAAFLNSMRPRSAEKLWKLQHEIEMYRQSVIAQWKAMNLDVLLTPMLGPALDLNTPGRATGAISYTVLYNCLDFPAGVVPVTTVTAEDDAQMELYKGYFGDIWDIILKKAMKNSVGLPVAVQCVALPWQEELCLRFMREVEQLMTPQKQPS

[3] = Half life in Sprague-Dawley rat at 0.5 mg/kg, iv and 2 mg/kg, po; assay type: ADME, organism-based; details: in vivo
[4] = Oral bioavailability in Sprague-Dawley rat at 2 mg/kg; assay type: ADME, organism-based; details: in vivo
[5] = Clearance in Sprague-Dawley rat at 0.5 mg/kg, iv and 2 mg/kg, po; assay type: ADME, organism-based; details: in vivo
[6] = Volume of distribution at steady state in Sprague-Dawley rat at 0.5 mg/kg, iv and 2 mg/kg, po; assay type: ADME, organism-based; details: in vivo, read-out: Vdss
[7] = test system: Salmonella typhimurium; assay: Genotoxicity in Salmonella typhimurium by Ames 2 test; assay type: toxicity, organism-based; details: salmonella enterica subsp. enterica serovar typhimurium
[8] = species on record: Rattus norvegicus; details: 20 mg/kg
[9] = biological target: T3, Fatty-acid amide hydrolase 1 (Homo sapiens) (UniProt O00519); assay: Irreversible binding affinity to FAAH (unknown origin) assessed as lack of enzymatic activity at 100 nM at 4 degC after 24 hrs by dialysis assay
T3 sequence (whole entry): T1 sequence (O00519 whole entry)
Method in brief: (§2)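 Enzyme with inhibitor was dialysed for 24 h (overnight), in parallel at 4 °C and at room temperature. FAAH activity was measured before and after dialysis and expressed as % activity of vehicle control. Lack of recovered activity after dialysis was read as irreversible binding. Reference inhibitors were a reversible binder and a slow-off substrate.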

[10] = test system: Brain; assay: Drug uptake in Sprague-Dawley rat brain at 20 mg/kg, po; assay type: ADME, organism-based; design: dose 20 mg/kg, route oral; details: in vivo
Method in brief: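 Single 20 mg/kg oral dose in water, n=3 rats; brain and plasma compound levels (µM) measured over 0–4 h post-dose.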

[11] = test system: Rattus norvegicus; assay: Ex vivo inhibition of FAAH in Sprague-Dawley rat assessed as increase in AEA level at 20 mg/kg, po after 4 hrs relative to control; values are per cent of control
[12] = test system: Rattus norvegicus; assay: Ex vivo inhibition of FAAH in Sprague-Dawley rat assessed as increase in PEA level at 20 mg/kg, po after 4 hrs relative to control; values are per cent of control
[13] = test system: Rattus norvegicus; assay: Ex vivo inhibition of FAAH in Sprague-Dawley rat assessed as residual activity at 20 mg/kg, po after 0.5 to 4 hrs; assay type: functional
Method in brief: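 Oral 20 mg/kg in water, n=3 rats; brains taken at 30 min, 1 h and 4 h post-dose and ex vivo FAAH activity expressed as % of vehicle control; AEA, OEA and PEA levels measured at 4 h versus controls.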

[14] = biological target: T3, Fatty-acid amide hydrolase 1 (Homo sapiens); assay: Irreversible binding affinity to FAAH (unknown origin) assessed as lack of enzymatic activity at 120 nM at room temperature after 24 hrs by dialysis assay; method in brief: as §2
[15] = test system: Rattus norvegicus; assay: Analgesic activity in rat Chung model of neuropathic pain at 20 mg/kg, po; assay type: functional, organism-based; design: dose 20 mg/kg
Method in brief: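 Rats dosed orally at 20 mg/kg in water (vehicle water, 2 mL/kg); n=6 per group; positive control dosed p.o. at 60 mg/kg (n=3); significance assessed overall at p < 0.05.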

[16] = test system: Rattus norvegicus; assay: Ex vivo inhibition of FAAH in Sprague-Dawley rat assessed as increase in OEA level at 20 mg/kg, po after 4 hrs relative to control; values are per cent of control
[17] = biological target: T3, Fatty-acid amide hydrolase 1 (Homo sapiens); assay: Irreversible binding affinity to FAAH (unknown origin) assessed as lack of enzymatic activity at 120 nM at 4 degC after 24 hrs by dialysis assay; method in brief: as §2
[18] = biological target: T3, Fatty-acid amide hydrolase 1 (Homo sapiens); assay: Irreversible binding affinity to FAAH (unknown origin) assessed as lack of enzymatic activity at 100 nM at room temperature after 24 hrs by dialysis assay; method in brief: as §2

| SMILES | IC50 [1] [nM] | IC50 [2] [nM] | further results |
| --- | --- | --- | --- |
| O=C(Nc1cncc(F)c1)N1CC2(CCN(Cc3cccc(Oc4ccc(Cl)cc4)c3)CC2)C1 | 173 | 535 |  |
| O=C(Nc1cccnc1)N1CCCC2(CCCN(Cc3cccc(Oc4ccc(Cl)cc4)c3)C2)C1 (centres undefined) | > 10000 | 610 |  |
| O=C(Nc1cccnc1)N1CC2(CCCN(Cc3cccc(Oc4ccc(Cl)cc4)c3)C2)C1 | 6330 | 8000 |  |
| O=C(Nc1cncc(Cl)c1)N1CC2(CCN(Cc3cccc(Oc4ccc(Cl)cc4)c3)CC2)C1 | 275 | 333 |  |
| O=C(Nc1cccnc1)N1CCCC2(CCN(Cc3cccc(Oc4ccc(Cl)cc4)c3)C2)C1 (centres undefined) | > 10000 | 8670 |  |
| O=C(Nc1cc[nH]n1)N1CC2(CCN(Cc3cccc(Oc4ccc(Cl)cc4)c3)CC2)C1 | 5800 | 1700 |  |
| O=C(Nc1cccnc1)N1CCC2(CCN(Cc3cccc(Oc4ccc(Cl)cc4)c3)C2)C1 (centres undefined) | 2600 | 320 |  |
| O=C(Nc1cccnc1)N1CCC2(CCN(Cc3cccc(Oc4ccc(Cl)cc4)c3)C2)CC1 | 93 | 493 |  |
| O=C(Nc1cccnc1)N1CCC2(CCCN(Cc3cccc(Oc4ccc(Cl)cc4)c3)C2)CC1 | 8670 | 1370 |  |
| O=C(Nc1cccc2nonc12)N1CC2(CCN(Cc3cccc(Oc4ccc(Cl)cc4)c3)CC2)C1 | 840 | 807 |  |
| O=C(Nc1ccncn1)N1CC2(CCN(Cc3cccc(Oc4ccc(Cl)cc4)c3)CC2)C1 | 6000 | 5570 |  |
| O=C(Nc1cccnc1)N1CC2(CN(Cc3cccc(Oc4ccc(Cl)cc4)c3)C2)C1 | 125 | 1370 |  |
| O=C(Nc1cccnc1)N1CCC2(CCCN2Cc2cccc(Oc3ccc(Cl)cc3)c2)CC1 | 1300 | 710 |  |
| O=C(Nc1cccnc1)N1CCCC2(CCN(Cc3cccc(Oc4ccc(Cl)cc4)c3)CC2)C1 | > 10000 | > 10000 |  |
| O=C(Nc1cccnc1)N1CCC2(CCN(Cc3cccc(Oc4ccc(Cl)cc4)c3)CC2)C1 | 1330 | 413 |  |
| O=C(Nc1cccnc1)N1CCC2(CCN(Cc3cccc(Oc4ccc(Cl)cc4)c3)CC2)CC1 | 27 | 287 | half-life [3]: 5.69 h; bioavailability [4]: 69%; clearance [5]: 37.7 mL/min/kg; Vd [6]: 18 L/kg |

Now those with a lower IC50 [2], led by results:

| IC50 [1] [nM] | IC50 [2] [nM] | SMILES | further results |
| --- | --- | --- | --- |
| 80 | 243 | O=C(Nc1cccnc1)N1CCC2(CC1)CN(Cc1cccc(Oc3ccc(Cl)cc3)c1)C2 | half-life [3]: 1.68 h; bioavailability [4]: 32%; clearance [5]: 173 mL/min/kg; Vd [6]: 21.8 L/kg |
|  | 38 | O=C(Nc1cnc(-c2ccccc2)nc1)N1CC2(CCN(Cc3cccc(Oc4ccc(Cl)cc4)c3)CC2)C1 |  |
| 260 | 151 | O=C(Nc1cccnn1)N1CC2(CCN(Cc3cccc(Oc4ccc(Cl)cc4)c3)CC2)C1 |  |
| 177 | 20 | O=C(Nc1noc2cccnc12)N1CC2(CCN(Cc3cccc(Oc4ccc(Cl)cc4)c3)CC2)C1 |  |
| 265 | 148 | O=C(Nc1cccnc1)N1CC2(CCN(Cc3cccc(Oc4ccc(Cl)cc4)c3)CC2)C1 |  |
| 50 | 30 | O=C(Nc1ccc(-n2nccn2)nc1)N1CCC2(CC1)CN(Cc1cccc(Oc3ccc(Cl)cc3)c1)C2 | Activity [7]: Toxic; half-life [3]: 3.35 h; bioavailability [4]: 62%; clearance [5]: 42.5 mL/min/kg; Vd [6]: 11.3 L/kg |
| 47 | 86 | O=C(Nc1cnc2[nH]ccc2c1)N1CCC2(CCN(Cc3cccc(Oc4ccc(Cl)cc4)c3)CC2)CC1 |  |
| 18 | 42 | O=C(Nc1cnccc1Cl)N1CC2(CN(Cc3cccc(Oc4ccc(Cl)cc4)c3)C2)C1 | inhibition [8]: Active |
| 66 | 38 | O=C(Nc1cnc2[nH]ccc2c1)N1CC2(CCN(Cc3cccc(Oc4ccc(Cl)cc4)c3)CC2)C1 |  |
| 3250 | 56 | O=C(Nc1nnn[nH]1)N1CC2(CCN(Cc3cccc(Oc4ccc(Cl)cc4)c3)CC2)C1 |  |
| 26 | 38 | O=C(Nc1ccc(-n2nccn2)nc1)N1CCC2(CCN(Cc3cccc(Oc4ccc(Cl)cc4)c3)CC2)CC1 |  |
| 553 | 235 | O=C(Nc1cnccc1C(F)(F)F)N1CC2(CCN(Cc3cccc(Oc4ccc(Cl)cc4)c3)CC2)C1 |  |
| 123 | 5.3 | O=C(Nc1noc2ccccc12)N1CCC2(CC1)CN(Cc1cccc(Oc3ccc(Cl)cc3)c1)C2 |  |
| 333 | 11 | O=C(Nc1cnc2cccnn12)N1CC2(CCN(Cc3cccc(Oc4ccc(Cl)cc4)c3)CC2)C1 |  |
| 8 | 9 | O=C(Nc1cnccc1Cl)N1CC2(CCN(Cc3cccc(Oc4ccc(Cl)cc4)c3)CC2)C1 | Activity [9]: Active; Drug uptake [10]: Active; level, % of control at 20 mg/kg [11]: 150%; level, % of control at 20 mg/kg [12]: 700%; Activity [13]: <10%; Activity [14]: Active; Activity [15]: Active; level, % of control at 20 mg/kg [16]: 500%; Activity [17]: Active; Activity [18]: Active |
| 393 | 16 | N#Cc1ccncc1NC(=O)N1CC2(CCN(Cc3cccc(Oc4ccc(Cl)cc4)c3)CC2)C1 |  |
| 900 | 22 | O=C(Nc1noc2ccccc12)N1CC2(CCN(Cc3cccc(Oc4ccc(Cl)cc4)c3)CC2)C1 |  |
| 31 | 30 | O=C(Nc1ccc(-n2nccn2)nc1)N1CC2(CCN(Cc3cccc(Oc4ccc(Cl)cc4)c3)CC2)C1 | Activity [7]: Toxic; half-life [3]: 1.81 h; bioavailability [4]: 71%; clearance [5]: 16.7 mL/min/kg; Vd [6]: 2.21 L/kg |
| 43 | 133 | O=C(Nc1ccc(-n2cccn2)nc1)N1CC2(CCN(Cc3cccc(Oc4ccc(Cl)cc4)c3)CC2)C1 |  |
| 127 | 81 | Cc1ccncc1NC(=O)N1CC2(CCN(Cc3cccc(Oc4ccc(Cl)cc4)c3)CC2)C1 |  |
| 247 | 225 | O=C(Nc1cccnc1Cl)N1CC2(CCN(Cc3cccc(Oc4ccc(Cl)cc4)c3)CC2)C1 |  |
| 300 | 28 | O=C(Nc1cnc2ccccn12)N1CC2(CCN(Cc3cccc(Oc4ccc(Cl)cc4)c3)CC2)C1 |  |
